Reference: ChEMBL document CHEMBL4177580, “New 5-HT1A, 5HT2A and 5HT2C receptor ligands containing a picolinic nucleus: Synthesis, in vitro and in vivo pharmacological evaluation” (Bioorg Med Chem, 2017)
The source made the active and inactive calls.

Legend:
[1] = target: T1, 5-hydroxytryptamine receptor 1A (Rattus norvegicus, UniProt P19327); test: Displacement of [3H]-8-OH-DPAT from serotonin 5-HT1A receptor in Sprague-Dawley rat brain cortex homogenates incubated for 30 mins by liquid scintillation spectrometry
T1 sequence (P19327 whole entry): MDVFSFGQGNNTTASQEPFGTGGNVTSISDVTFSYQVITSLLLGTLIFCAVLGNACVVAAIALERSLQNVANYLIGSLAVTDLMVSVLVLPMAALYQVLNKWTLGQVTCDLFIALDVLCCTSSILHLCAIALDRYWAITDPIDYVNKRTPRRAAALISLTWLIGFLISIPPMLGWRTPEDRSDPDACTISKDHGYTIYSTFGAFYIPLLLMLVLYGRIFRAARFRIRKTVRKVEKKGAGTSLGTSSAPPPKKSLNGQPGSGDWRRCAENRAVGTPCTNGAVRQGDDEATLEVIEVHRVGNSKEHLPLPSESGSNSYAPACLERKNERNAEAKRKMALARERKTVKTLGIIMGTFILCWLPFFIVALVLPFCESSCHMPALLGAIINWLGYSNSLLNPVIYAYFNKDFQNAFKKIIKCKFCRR

[2] = target: 5-hydroxytryptamine receptor 2A (Rattus norvegicus, UniProt P14842); test: Displacement of [3H]ketanserin from serotonin 5-HT2A receptor in Sprague-Dawley rat brain cortex homogenates incubated for 15 mins by liquid scintillation spectrometry
[3] = target: T2, 5-hydroxytryptamine receptor 2C (Rattus norvegicus, UniProt P08909); test: Displacement of [3H]mesulergine from serotonin 5-HT2C receptor in Sprague-Dawley rat brain cortex homogenates incubated for 15 mins by liquid scintillation spectrometry
T2 sequence (P08909 whole entry): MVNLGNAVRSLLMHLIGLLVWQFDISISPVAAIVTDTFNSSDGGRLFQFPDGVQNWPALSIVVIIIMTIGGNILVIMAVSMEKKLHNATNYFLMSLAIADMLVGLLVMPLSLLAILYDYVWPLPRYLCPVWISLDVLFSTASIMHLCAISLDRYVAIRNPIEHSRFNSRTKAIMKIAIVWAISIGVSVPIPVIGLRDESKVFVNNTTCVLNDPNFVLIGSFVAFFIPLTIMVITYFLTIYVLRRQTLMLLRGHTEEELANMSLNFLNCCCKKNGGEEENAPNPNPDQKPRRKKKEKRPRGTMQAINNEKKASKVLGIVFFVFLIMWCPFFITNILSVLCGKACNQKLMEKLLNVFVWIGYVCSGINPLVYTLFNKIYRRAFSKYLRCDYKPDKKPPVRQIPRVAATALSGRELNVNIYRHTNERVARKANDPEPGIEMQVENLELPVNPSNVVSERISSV

Mus musculus [4] = test: Toxicity in Swiss albino mouse assessed as effect on motor coordination at 3.75 to 15 mg/kg, ip dosed 60 mins before test by Chimney test; assay type: organism-based; conditions: in vivo, 1 h
In short: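 Chimney test in male Swiss mice after i.p. dosing 60 min earlier: impairment defined as failure to climb backwards up a tube (3 cm inner diameter, 25 cm long) within 60 s. Animals pre-trained once daily for 3 days. One-way ANOVA with Dunnett's.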

Mus musculus [5] = test: Induction of hypothermia in normothermic Swiss albino mouse assessed as reduction in body temperature at 30 mg/kg, ip measured after 120 mins post dose; assay type: functional, organism-based
In short: (§1)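 Normothermic male Swiss mice; rectal thermistor readings over 180 min. Baseline is the mean of readings 60 and 30 min before dosing; readings at 30, 60, 90, 120 min post-injection; Δt = tf − ti. Test compounds i.p. (DMSO/methylcellulose); 8-OH-DPAT (5 mg/kg) and WAY 100635 (0.1 mg/kg) s.c. in water. Two-way ANOVA, Bonferroni.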

Mus musculus [6] = test: Inhibition of 8-OH-DPAT-induced hypothermia in Swiss albino mouse at 30 mg/kg, ip measured after 120 mins post dose co-treated with 8-OH-DPAT; assay type: functional, organism-based; in short: as §1
Mus musculus [7] = test: Antidepressant-like activity in Swiss albino mouse assessed as reduction in immobility time at 7.5 mg/kg, ip dosed 1 hr before test by forced swimming test; assay type: functional, organism-based
In short: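 Male Swiss albino mice (18–24 g), compound i.p. in 0.1% DMSO/0.5% methylcellulose 1 h pre-test. Porsolt swim: cylinder 25 cm high, 10 cm diameter, 10 cm water at 23–25°C, 6 min session; immobility scored over last 4 min. Blind observer; one-way ANOVA with Dunnett's; mean ± SEM.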

Mus musculus [8] = test: Antidepressant-like activity in Swiss albino mouse assessed as reduction in immobility time at 15 mg/kg, ip dosed 1 hr before test by forced swimming test; assay type: functional, organism-based
In short: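 Male Swiss albino mice (18-24 g). The reference drug was diluted in saline and given ip (10 ml/kg) 1 h before testing. Each mouse swam for 6 min in a cylinder (25 cm high, 10 cm diameter) holding 10 cm of water at 23-25°C. Immobility was timed over the last 4 min. Data are mean ± SEM, analysed by one-way ANOVA with Dunnett's test.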

Mus musculus [9] = test: Toxicity in Swiss albino mouse assessed as reduction in spontaneous locomotor activity at 7.5 mg/kg, ip dosed 60 mins before test; assay type: organism-based; conditions: in vivo, 1 h
In short: (§2)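 Spontaneous locomotion: mice dosed i.p. 60 min before being placed individually in an actometer for 30 min. Distance travelled read at 6 and 30 min. Cages cleaned with 70% ethanol between animals. One-way ANOVA with Dunnett's; mean ± SEM of one experiment.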

Mus musculus [10] = test: Toxicity in Swiss albino mouse assessed as reduction in spontaneous locomotor activity at 15 mg/kg, ip dosed 60 mins before test; assay type: organism-based; conditions: in vivo, 1 h; in short: as §2
Mus musculus [11] = test: Anxiolytic-like activity in Swiss albino mouse assessed as increase in time spent in open arms at 3.75 to 15 mg/kg measured for 5 mins test period by elevated plus maze test; assay type: functional, organism-based
Rattus norvegicus [12] = test: In-vivo 5-HT1A receptor agonist activity in Wistar rat assessed as induction of lower lip retraction by measuring lower lip retraction score at 30 mg/kg, ip dosed 15 mins before test (reference value: 0.0 +/- 0.0)
Rattus norvegicus [13] = test: In-vivo 5-HT1A receptor agonist activity in Wistar rat assessed as induction of lower lip retraction by measuring lower lip retraction score at 1 mg/kg, ip dosed 15 mins before test co-treated with 0.3 mg/kg, ip WAY100635
Rattus norvegicus [14] = test: In-vivo 5-HT1A receptor antagonist activity in Wistar rat assessed as reduction in 8-OH-DPAT-stimulated induction of lower lip retraction by measuring lower lip retraction score at 30 mg/kg, ip dosed 15 mins before test (reference value: 2.875 +/- 0.08183)
Mus musculus [15] = test: Inhibition of 8-OH-DPAT-induced hypothermia in Swiss albino mouse at 0.1 mg/kg, ip measured after 120 mins post dose co-treated with 8-OH-DPAT; assay type: functional, organism-based
Rattus norvegicus [16] = test: In-vivo 5-HT1A receptor agonist activity in Wistar rat assessed as induction of lower lip retraction by measuring lower lip retraction score at 0.3 mg/kg, ip dosed 15 mins before test (reference value: 0.0 +/- 0.0)
Rattus norvegicus [17] = test: In-vivo 5-HT1A receptor antagonist activity in Wistar rat assessed as reduction in 8-OH-DPAT-stimulated induction of lower lip retraction by measuring lower lip retraction score at 0.3 mg/kg, ip dosed 15 mins before test (reference value: 2.875 +/- 0.08183)

5-hydroxytryptamine receptor 2A, sequence (P14842 whole entry): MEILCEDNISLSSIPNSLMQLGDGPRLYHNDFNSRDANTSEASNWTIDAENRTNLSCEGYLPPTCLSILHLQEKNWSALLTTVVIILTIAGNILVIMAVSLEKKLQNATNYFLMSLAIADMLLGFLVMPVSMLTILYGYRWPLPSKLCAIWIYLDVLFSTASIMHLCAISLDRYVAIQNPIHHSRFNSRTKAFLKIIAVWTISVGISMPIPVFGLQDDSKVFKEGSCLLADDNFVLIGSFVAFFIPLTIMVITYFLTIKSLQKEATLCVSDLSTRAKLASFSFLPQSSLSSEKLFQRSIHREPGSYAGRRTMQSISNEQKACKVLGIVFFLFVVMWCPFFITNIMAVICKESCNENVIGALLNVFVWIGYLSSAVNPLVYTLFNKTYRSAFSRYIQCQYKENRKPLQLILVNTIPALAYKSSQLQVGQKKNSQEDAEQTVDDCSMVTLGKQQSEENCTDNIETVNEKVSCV

Ki [1] [nM] | Ki [2] [µM] | Ki [3] [µM] | SMILES | Activity (Mus musculus [4]) | Activity (Mus musculus [5]) | inhibition (Mus musculus [6]) | Activity (Mus musculus [7]) | Activity (Mus musculus [8]) | Activity (Mus musculus [9]) | Activity (Mus musculus [10]) | Activity (Mus musculus [11]) | Activity_index (Rattus norvegicus [12]) | Activity (Rattus norvegicus [13]) | Activity_index (Rattus norvegicus [14]) | inhibition (Mus musculus [15]) | Activity_index (Rattus norvegicus [16]) | Activity_index (Rattus norvegicus [17])
0.046 | > 10 | > 10 | O=C(NCCN1CCN(c2ncccn2)CC1)c1ccccn1 | Non-Toxic | inactive | Active | Active | Active | Non-Toxic | Non-Toxic | Active | 2.714 | inactive | 2 |  |  | 
 |  |  | COc1ccccc1N1CCN(CCN(C(=O)C2CCCCC2)c2ccccn2)CC1 [WAY-100,635] |  |  |  |  |  |  |  |  |  |  |  | Active | 0 | 1.667
